Assay results published in ChEMBL document CHEMBL3392957, “The discovery of 1,2,3,9b-tetrahydro-5H-imidazo[2,1-a]isoindol-5-ones as a new class of respiratory syncytial virus (RSV) fusion inhibitors. Part 1” (Bioorg Med Chem Lett, 2015).
≈ marks a conversion by molar mass, not a printed value.

Key:
[1] = Cmax in Sprague-Dawley rat at 20 mg/kg, po as suspension with carboxymethylcellulose; conditions: in vivo
[2] = Oral bioavailability in Sprague-Dawley rat at 19 mg/kg as suspension with carboxymethylcellulose; assay type: ADME, organism-based; conditions: in vivo, 20 mg/kg, in the assay text read “20 mg/kg” for “19 mg/kg”
Summary of the method: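 Male Sprague-Dawley rats, n = 2, given a single oral dose. Plasma pharmacokinetics were analysed for Cmax (µM), terminal half-life (hr) and oral bioavailability F (%). The oral bioavailability estimate draws on a separate intravenous arm, also with n = 2 rats.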

[3] = Cytotoxicity against human Hep2 cells after 5 days by MTT assay; assay type: cell-based, HEp-2
Summary of the method: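 Uninfected HEp2 cells (1.0 × 10⁴/well) with serially diluted compound, 5 days at 37 °C in 5% CO₂; viability by MTT (1 mg/ml, 2 h), isopropanol, absorbance 540 nm; CC₅₀ by non-linear regression.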

[4] = system: Respiratory syncytial virus; experiment: Antiviral activity against Respiratory syncytial virus A2 infected in human Hep2 cells assessed as inhibition of virus-induced cytopathicity after 5 days by MTT assay relative to alpha-1-acid glycoprotein; assay type: functional, HEp-2
Summary of the method: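 RSV A2 CPE assay in HEp2 cells (moi 0.01, 5 days, 37 °C, MTT read-out at 540 nm) run with alpha-1-acid glycoprotein at 1.5 mg/mL; result expressed as fold shift in EC₅₀ versus the assay without AAG.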

[5] = Kinetic solubility of the compound at pH 2 by nephelometry; assay type: physicochemical; conditions: buffer, read-out: Kinetic_solubility
Summary of the method: (§1)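 Kinetic solubility by nephelometry, at pH 2 and pH 6.5; reported as a range in μg/mL.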

[6] = Apparent volume of distribution in Sprague-Dawley rat at 2.0 mg/kg, iv as solution in 5% glucose and 10% DMSO; conditions: in vivo, read-out: Vz
[7] = Kinetic solubility of the compound at pH 6.5 by nephelometry; assay type: physicochemical; conditions: buffer, read-out: Kinetic_solubility
Summary of the method: as §1

[8] = Lipophilicity, log D of the compound in octanol saturated mobile phase at pH 7.4 by chromatographic method; assay type: physicochemical
Summary of the method: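 Effective logD determined chromatographically on a SUPELCOSIL LC-ABZ column with octanol-saturated mobile phase, pH 7.4.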

[9] = system: Respiratory syncytial virus; experiment: Antiviral activity against Respiratory syncytial virus A2 infected in human Hep2 cells assessed as inhibition of virus-induced cytopathicity after 5 days by MTT assay; assay type: functional, organism-based; conditions: A2, HEp-2, 120 h
Summary of the method: (§2)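 HEp2 cells (1.0 × 10⁴/well) infected at low moi (e.g. RSV A2 at moi 0.01) and added to serially diluted compound; 5 days at 37 °C, 5% CO₂. CPE read by MTT (1 mg/ml, 2 h, 37 °C), isopropanol, absorbance 540 nm; EC₅₀ by non-linear regression. SD given where n > 2.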

[10] = Elimination half life in Sprague-Dawley rat at 2.0 mg/kg, iv as solution in 5% glucose and 10% DMSO; conditions: in vivo, read-out: beta t1/2 (converted)
[11] = system: Respiratory syncytial virus; experiment: Antiviral activity against wild-type Respiratory syncytial virus A Long infected in human Hep2 cells assessed as inhibition of virus-induced cytopathicity after 5 days by MTT assay; assay type: functional, organism-based; conditions: HEp-2, 120 h
Summary of the method: as §2

[12] = Elimination half life in Sprague-Dawley rat at 20 mg/kg, po as suspension with carboxymethylcellulose; conditions: in vivo, read-out: beta t1/2 (converted)
[13] = Total clearance in Sprague-Dawley rat at 2.0 mg/kg, iv as solution in 5% glucose and 10% DMSO; conditions: in vivo
[14] = system: Respiratory syncytial virus; experiment: Antiviral activity against Respiratory syncytial virus B1 infected in human Hep2 cells assessed as inhibition of virus-induced cytopathicity after 5 days by MTT assay; assay type: functional, organism-based; conditions: B1, HEp-2, 120 h
Summary of the method: as §2

[15] = Elimination half life in Sprague-Dawley rat at 22 mg/kg, po as suspension with hydroxypropylmethylcellulose; assay type: ADME, organism-based; set-up: dose 22 mg/kg, route oral; conditions: in vivo, read-out: beta t1/2 (converted)
[16] = Total clearance in Sprague-Dawley rat at 1.4 mg/kg, iv; assay type: ADME, organism-based; set-up: dose 1.4 mg/kg, route intravenous; conditions: in vivo
[17] = system: Respiratory syncytial virus; experiment: Selectivity ratio of EC50 for Respiratory syncytial virus A Long harboring F protein D489Y mutant infected in human Hep2 cells to EC50 for wild-type Respiratory syncytial virus A Long infected in human Hep2 cells
[18] = system: Respiratory syncytial virus; experiment: Selectivity ratio of EC50 for Respiratory syncytial virus A Long harboring F protein D489 mutant infected in human Hep2 cells to EC50 for wild-type Respiratory syncytial virus A Long infected in human Hep2 cells; assay type: functional, HEp-2
Summary of the method: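 CPE assay: HEp2 cells (1.0 × 10⁴/well) infected at low moi with RSV A Long, either F-protein D489Y mutant or wild type, and added to serially diluted compound. Incubated 5 days at 37 °C, 5% CO₂. MTT (1 mg/ml) added for 2 h, then isopropanol, and absorbance read at 540 nm. EC50 by non-linear regression. Ratio is mutant EC50 over wild-type EC50.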

[19] = Cmax in Sprague-Dawley rat at 22 mg/kg, po as suspension with hydroxypropylmethylcellulose; assay type: ADME, organism-based; set-up: dose 22 mg/kg, route oral; conditions: in vivo
[20] = Elimination half life in Sprague-Dawley rat at 1.4 mg/kg, iv; assay type: ADME, organism-based; set-up: dose 1.4 mg/kg, route intravenous; conditions: in vivo, read-out: beta t1/2 (converted)
[21] = Apparent volume of distribution in Sprague-Dawley rat at 1.4 mg/kg, iv; assay type: ADME, organism-based; set-up: dose 1.4 mg/kg, route intravenous; conditions: in vivo, read-out: Vz
[22] = Plasma protein binding in rat; assay type: ADME, cell-free; conditions: read-out: PPB (converted)
[23] = Oral bioavailability in Sprague-Dawley rat at 22 mg/kg as suspension with hydroxypropylmethylcellulose; assay type: ADME, organism-based; conditions: in vivo

SMILES	CC50 at 120 h [3] [µM]	fold change (FC) [4]	solubility kinetic [5] [mg/mL]	solubility kinetic [7] [mg/mL]	chromatographic logD [8]	EC50 [9] [µM]	EC50 [11] [µM]	EC50 [14] [µM]	further results
O=C(c1ccc(F)cc1)N1CCN2C(=O)c3cc[n+]([O-])cc3C12c1ccc(Cl)cc1 (racemic)	> 47	<10	0.05 (≈ 118 µM)	0.025 (≈ 59 µM)	2.3	0.25	0.12	0.91	Cmax [1]: 23 µM; bioavailability [2]: 89%; Vd [6]: 1.3 L/kg; half-life [10]: 6.5 h; half-life [12]: 5.6 h; clearance [13]: 0.144 L/h/kg
O=C(c1ccc(F)cc1)N1CCN2C(=O)c3ccccc3C12c1ccc(Cl)cc1 (racemic)	> 20	39	0.0063 (≈ 15.5 µM)	0.0063 (≈ 15.5 µM)	4	0.28	0.26	0.75	half-life [15]: 17 h; clearance [16]: 0.126 L/h/kg; Ratio EC50 [17]: >76; Ratio EC50 [18]: >76; Cmax [19]: 2 µM; half-life [20]: 16 h; Vd [21]: 2.7 L/kg; fraction unbound [22]: 0.02; bioavailability [23]: 15%
